Laboratory results from ChEMBL document CHEMBL3351873, “Synthesis, biological evaluation and molecular docking of novel chalcone-coumarin hybrids as anticancer and antimalarial agents” (Eur J Med Chem, 2014).
Calls of active or inactive are those of the source. No cut-off for these calls is given here.

Key:
A549 = experiment: Cytotoxicity against human A549 cells assessed as reduction in cell viability after 48 hrs by MTT assay; type: functional, cell-based; details: for IC50: A549, 48 h
Summary of the method: (§1)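 Adherent cells plated at 10,000–20,000 cells/well and allowed 24 h at 37 °C (5% CO₂) before an equal volume of medium with serially diluted compound was added. Etoposide and/or doxorubicin were positive controls and DMSO the negative control. After a further 48 h, surviving cells were measured by MTT. IC50 is the concentration giving 50% growth inhibition relative to the DMSO control.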

[1] = (§2) Cytotoxicity against human MOLT3 cells assessed as reduction in cell viability after 48 hrs by XTT assay; type: functional, cell-based; details: MOLT-3, 48 h
Summary of the method: (§3)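 Suspension cells plated at 10,000–20,000 cells/well and pre-incubated 24 h at 37 °C, 5% CO₂. Serial compound dilutions were added in an equal volume of medium, with etoposide and/or doxorubicin as positive controls and DMSO as negative control, then incubated 48 h more. Viable cells were read by XTT. IC50 is taken as 50% growth inhibition versus the DMSO control.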

HepG2 [2] = experiment: Cytotoxicity against human HepG2 cells assessed as reduction in cell viability after 48 hrs by MTT assay; type: functional, cell-based; details: for IC50: HepG2, 48 h; summary of the method: as §1
[3] = (§4) Cytotoxicity against human HuCCa1 cells assessed as reduction in cell viability after 48 hrs by MTT assay; type: functional, cell-based; details: HuCC-A1, 48 h; summary of the method: as §1
Plasmodium falciparum = experiment: Antimalarial activity against multidrug-resistant Plasmodium falciparum K1 after 24 hrs by [3H]hypoxanthine incorporation assay; type: functional, organism-based
Summary of the method: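 P. falciparum K1 kept in RPMI 1640 with 20 mM HEPES, NaHCO₃, 10% human serum and 3% erythrocytes at 37 °C under 3% CO₂, passaged daily. Early ring-stage parasites (1% parasitemia, 1.5% erythrocytes) were exposed to compound (0.1% DMSO final) for 24 h. [3H]hypoxanthine was then added for a further 24 h. Incorporation was counted by scintillation and expressed as percent parasite growth.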

Vero = experiment: Cytotoxicity against african green monkey Vero cells assessed as reduction in cell viability after 4 days by green fluorescent protein detection method; type: cell-based; details: chlorocebus sabaeus, 96 h
Summary of the method: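 GFP-expressing Vero cells (stably transfected with pEGFP-N1) seeded at 3.3 × 10⁴ cells/mL onto compounds prediluted in 0.5% DMSO; 4 days at 37 °C, 5% CO₂. Fluorescence read at ex 485/em 535 nm, day-0 background subtracted. IC50 from dose-response curves over 6 concentrations (3-fold serial dilutions). Ellipticine positive control, 0.5% DMSO negative control.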

HuCC-A1 = experiment: as §4; type: functional, cell-based; summary of the method: as §1
MOLT-3 = experiment: as §2; type: functional, cell-based; summary of the method: as §3
HepG2 [4] = experiment: Ratio of etoposide IC50 to compound IC50 for human HepG2 cells assessed as reduction in cell viability after 48 hrs by MTT assay; type: functional
[5] = Plasmodium falciparum, K1, read-out: IC50

Row | Compound | Activity (A549) | IC50 [1] [µM] | Activity (HepG2 [2]) | IC50 [3] [µM] | IC50 (Plasmodium falciparum) | Activity (Vero) | IC50 (Plasmodium falciparum; [5]) [µM] | IC50 (HepG2 [2]) [µM] | Activity (HuCC-A1) | IC50 (A549) [µM] | Activity (MOLT-3) | Ratio IC50 (HepG2 [4]) | IC50 (Vero) [µM]
1 | COc1ccc(/C=C/C(=O)c2cccc(-n3cc(COc4cc(=O)oc5ccccc45)nn3)c2)cc1OC | inactive | 3.91 | inactive | 38.6 | Not Active | Non-toxic | – | – | – | – | – | – | –
2 | C[C@H]1[C@@H](O)O[C@@H]2O[C@@]3(C)CC[C@H]4[C@H](C)CC[C@@H]1[C@@]24OO3 [ARTENIMOL] | – | – | – | – | – | – | 0.0011 | – | – | – | – | – | –
3 | COc1ccc(/C=C/C(=O)c2ccc(-n3cc(COc4cc(=O)oc5ccccc45)nn3)cc2)c(OC)c1OC | inactive | 12.3 | – | – | – | Non-toxic | 1.6 | 22.9 | inactive | – | – | – | –
4 | COc1cc(/C=C/C(=O)c2ccc(-n3cc(COc4cc(=O)oc5ccccc45)nn3)cc2)cc(OC)c1OC | inactive | 6.58 | inactive | – | Not Active | Non-toxic | – | – | inactive | – | – | – | –
5 | COc1cccc2c1C(=O)c1c(O)c3c(c(O)c1C2=O)C[C@@](O)(C(=O)CO)C[C@@H]3O[C@H]1C[C@H](N)[C@H](O)[C@H](C)O1 [DOXORUBICIN] | – | – | – | 0.83 | – | – | – | – | – | – | – | – | –
6 | COc1cc(/C=C/C(=O)c2ccc(-n3cc(COc4ccc5ccc(=O)oc5c4)nn3)cc2)cc(OC)c1OC | inactive | 79.5 | inactive | – | Not Active | Non-toxic | – | – | inactive | – | – | – | –
7 | COc1cccc(/C=C/C(=O)c2ccc(-n3cc(COc4ccc5ccc(=O)oc5c4)nn3)cc2)c1OC | – | – | – | 4.81 | Not Active | Non-toxic | – | 8.18 | – | 7.95 | inactive | – | –
8 | COc1ccc(/C=C/C(=O)c2cccc(-n3cc(COc4ccc5ccc(=O)oc5c4)nn3)c2)cc1OC | inactive | 3.12 | inactive | 33.4 | Not Active | Non-toxic | – | – | – | – | – | – | –
9 | COc1cc([C@@H]2c3cc4c(cc3[C@@H](O[C@@H]3O[C@@H]5CO[C@@H](C)O[C@H]5[C@H](O)[C@H]3O)[C@H]3COC(=O)[C@H]23)OCO4)cc(OC)c1O [ETOPOSIDE] | – | 0.051 | – | – | – | – | – | – | – | – | – | – | –
10 | COc1ccc(/C=C/C(=O)c2cccc(-n3cc(COc4ccc5ccc(=O)oc5c4)nn3)c2)c(OC)c1OC | inactive | 3.89 | inactive | – | – | Non-toxic | 13 | – | inactive | – | – | – | –
11 | COc1ccc(/C=C/C(=O)c2ccc(-n3cc(COc4ccc5ccc(=O)oc5c4)nn3)cc2)c(OC)c1OC | inactive | 22.5 | inactive | – | Not Active | Non-toxic | – | – | inactive | – | – | – | –
12 | COc1cccc(/C=C/C(=O)c2cccc(-n3cc(COc4cc(=O)oc5ccccc45)nn3)c2)c1OC | – | 0.53 | – | 2.36 | – | – | 4.73 | 4.26 | – | 18.1 | – | 7 | 3.91
13 | COc1ccc(/C=C/C(=O)c2cccc(-n3cc(COc4cc(=O)oc5ccccc45)nn3)c2)c(OC)c1OC | inactive | 1.13 | inactive | 6.13 | – | Non-toxic | 7.47 | – | – | – | – | – | –
14 | Cc1c2ccncc2c(C)c2c1[nH]c1ccccc12 [ELLIPTECINE] | – | – | – | – | – | – | – | – | – | – | – | – | 1.94
15 | COc1cccc(/C=C/C(=O)c2cccc(-n3cc(COc4ccc5ccc(=O)oc5c4)nn3)c2)c1OC | – | 5.16 | – | 11.1 | – | – | 6.63 | 15.7 | – | 31.4 | – | – | 35
